PKD1 kinase inh: inhibitors of human PKD1 kinase; PKD1 kinase fluorescence polarization assay; inhibition, % (test concentration not listed); Q15139; 200,000 compounds, 0.056% hits; AID 797
GSH fluor: GSH bead compound fluorescence profile; GSH beads flow cytometry, compound fluorescence 488/530 nm; hits give high values; fluorescence (KMESF) at 10 µM; 190,000 compounds, 0.25% hits; AID 1776; in the data active means fluorescence above about 89;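 further: glutathione beads carrying GST-tagged Bcl family fusion proteins plus one bare bead set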
ABCB1 block: human ABCB1 inhibition, ABCG2 as counter-screen | P08183 | CCRF-Adr cells, JC-1 efflux, flow cytometry | inhibition, % at 6.6 µM | 190,000 compounds, 0.067% hits | AID 1326; in the data active means inhibition above about 40%;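 further: higher value means more JC-1 retained so stronger ABCB1 efflux block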
L major viab: inhibitors of Leishmania major promastigote growth; Leishmania major promastigotes, resazurin fluorescence viability; inhibition, % at 10 µM; 200,000 compounds, 9% hits;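 further: promastigotes grown with compound for 44 hours at 28 °C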
ABCG2 inh: blocks JC-1 efflux by human ABCG2 transporter; Q9UNQ0; IgMXP3 cells, flow cytometry; inhibition, % at 6.6 µM; 190,000 compounds, 0.1% hits; AID 1325;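 active means inhibition above 80%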
Target sequence (Q9UNQ0 whole entry, looked up): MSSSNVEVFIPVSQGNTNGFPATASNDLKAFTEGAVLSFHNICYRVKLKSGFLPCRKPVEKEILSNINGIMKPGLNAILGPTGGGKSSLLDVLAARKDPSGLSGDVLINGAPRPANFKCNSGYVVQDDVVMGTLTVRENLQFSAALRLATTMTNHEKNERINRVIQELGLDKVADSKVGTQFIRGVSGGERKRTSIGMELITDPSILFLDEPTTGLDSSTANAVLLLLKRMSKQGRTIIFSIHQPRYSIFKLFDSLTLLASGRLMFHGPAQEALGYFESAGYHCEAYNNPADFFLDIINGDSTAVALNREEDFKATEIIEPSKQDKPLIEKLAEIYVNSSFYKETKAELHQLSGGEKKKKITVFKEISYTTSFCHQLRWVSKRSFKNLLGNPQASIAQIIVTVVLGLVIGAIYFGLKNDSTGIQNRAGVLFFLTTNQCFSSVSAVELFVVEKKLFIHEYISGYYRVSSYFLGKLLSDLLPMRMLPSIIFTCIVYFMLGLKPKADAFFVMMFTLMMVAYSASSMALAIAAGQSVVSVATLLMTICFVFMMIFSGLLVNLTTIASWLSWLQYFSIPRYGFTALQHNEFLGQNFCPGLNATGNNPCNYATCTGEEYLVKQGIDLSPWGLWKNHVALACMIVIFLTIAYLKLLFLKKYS
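material = IgMXP3 (ABCG2) plus far-red-tagged CCRF-Adr (ABCB1) cells | amount = 3 million cells/mL, equal mix of both lines | also added = JC-1 transporter substrate | dosing = one concentration, 6.6 µM final | schedule = 10 min at 25 °C | measured by = flow cytometric JC-1 green MFI at 530 nm | read-out basis = percent efflux inhibition, scaled nicardipine 100% to DMSO 0%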
Avidin bead fluor: avidin bead compound fluorescence profile; Avidin beads, compound fluorescence 488/530 nm, flow cytometry; hits give high values; 220,000 compounds, 0.38% hits; fluorescence (KMESF) at 10 µM; in the data active means fluorescence above about 47
Hits are given with their value; n = inactive; x = no result given. The full list was thinned out, with hits kept by preference. Unless noted, no stated cut-off is given here; in the data, active means inhibition above about 50%; inactive means the rest.

SMILES | PKD1 kinase inh | GSH fluor | ABCB1 block | L major viab | ABCG2 inh | Avidin bead fluor
Cc1cc(NC(=O)CN2C(=O)c3ccccc3C2=O)no1 | x | x | x | x | x | n
CCOc1ccccc1NC(=S)NCC1CCCO1 (configuration not stated) | n | n | n | 50.9 | n | n
COc1cccc(NC(=O)CCN2CCN(C)CC2)c1 | n | n | n | n | n | n
O=C(Cn1cc(Cl)ccc1=O)c1ccc(Cl)cc1 | n | n | n | n | n | n
COCC1CCCN(Cc2cn(Cc3ccccc3)nc2-c2cc3ccccc3o2)C1 (configuration not stated) | n | n | n | 63.9 | n | n
CCCCn1c(/N=C/c2ccccc2NS(=O)(=O)c2ccc(C)cc2)nc2ccccc21 | n | n | n | 77 | n | n
Cc1ccc(COn2c(-c3ccc(Cl)cc3Cl)nc3ncccc32)cc1 | n | n | n | n | n | n
O=C(c1ccccc1)C1CCN(CC(=O)N2CCN(c3ccccc3)CC2)CC1 | n | n | n | 92.3 | n | n
COc1cccc(/C=N/NC(=O)c2cc3cc([N+](=O)[O-])ccc3s2)c1O | n | n | n | 99.7 | n | n
C=CCN1C(=O)C(CC(=O)O)SC1=Nc1ccc(C)cc1 (configuration not stated) | n | n | n | n | n | n
CSc1cccc(NC(=S)N2CCCN(Cc3cccc(Cl)c3)C2)c1 | n | n | n | 90 | n | n
C=CCNC(=O)COc1ccc(S(=O)(=O)Nc2ccc(OCC)cc2)cc1 | n | n | n | 60 | n | n
Cc1ccc(-c2c(C(=O)N(C)Cc3ccccc3)oc(=O)c3ccccc23)cc1 | n | n | n | 82.2 | n | n
Cn1c(=O)n(CCOc2ccc(Cl)cc2Cl)c2ccccc21 | n | n | n | n | n | n
CN1CCCN(S(=O)(=O)c2ccc(Cl)c(Cl)c2)CC1 | n | n | n | 82 | n | n
COc1ccc(C(=O)/C=C/c2cc(OC)c(O)c(OC)c2)c(F)c1 | n | n | n | 90 | n | n
COc1cccc(/C=N/NC(=O)Cn2cnc3c2c(=O)n(C)c(=O)n3C)c1 | x | x | x | x | x | n
O=C(Nc1ccccc1)Nc1cc(OCC(F)(F)F)cc(OCC(F)(F)F)c1 | n | n | n | 100 | n | n
Cn1nc(-c2ccc(Cl)cc2)c2cc(C(=O)NCC3CCCO3)sc21 (configuration not stated) | n | n | n | n | n | n
CCN(CCCNC(=O)C1c2ccccc2C(=O)N(CCOC)C1c1ccc(F)cc1)Cc1ccccc1 (configuration not stated) | n | n | n | 99 | n | n
COCC(C)OC(=O)C(C#N)c1nc2ccccc2nc1N1CCN(Cc2ccccc2)CC1 (configuration not stated) | n | n | n | 67 | n | n
CC(C)NC(=O)NC(=O)COC(=O)C1(C)CC1(Cl)Cl (configuration not stated) | n | n | n | n | n | n
Oc1ccc(N2CCN(C(c3cccs3)c3nnnn3CCc3ccccc3)CC2)cc1 (configuration not stated) | n | n | n | 100 | n | n
COc1ccc(N=C2S/C(=C\c3ccc(OC(C)C(=O)O)c(OC)c3)C(=O)N2CCc2c[nH]c3ccccc23)cc1 (configuration not stated) | n | n | n | n | n | n
Cc1cc(C(=O)N/N=C2\CC(=O)c3ccccc32)c(C)n1-c1ccccc1 | n | n | n | 98 | n | n
SMILES | PKD1 kinase inh | GSH fluor | ABCB1 block | L major viab | ABCG2 inh | Avidin bead fluor
COCCn1c(SCC(=O)c2c[nH]c3ccccc23)nnc1-c1ccncc1 | n | n | n | 83 | n | n
O=C(O)c1cccc(S(=O)(=O)N2CCCC2)c1 | n | n | n | n | n | n
O=C(CC(=O)c1ccccc1)Nc1cccnc1Cl | n | n | n | n | n | n
CC(C)COc1ccc(C(=O)Nc2ccc([N+](=O)[O-])cc2)cc1 | n | n | n | n | n | n
CC[N+](C)(C)CC/C=C1/c2ccccc2Sc2ccc(Cl)cc21 | x | x | x | x | x | n
O=C(NCc1ccc2c3c(cccc13)C(=O)N2)c1cccs1 | x | x | x | x | x | n
CCOc1ccc(Oc2c(/C=N/NC(N)=O)c(C)nn2-c2ccccc2)cc1 | n | n | n | 98 | n | n
CCOC(=O)c1cc(=O)n(-c2ccc(Cl)cc2C)[nH]1 | n | n | n | 55 | n | n
O=C(NC1CCCCC1)C(c1cccnc1)N(CCc1ccccc1)C(=O)Cc1cccs1 (configuration not stated) | n | n | n | 95 | n | n
Cc1cccc(N2CCN(C(=O)c3ccc4ncsc4c3)CC2)c1C | n | n | n | 61 | n | n
O=C(NCCNc1ccc(Cl)cc1[N+](=O)[O-])c1cccnc1 | n | n | n | n | n | n
COCc1cc(=O)[nH]c(Nc2nc(C)c3ccccc3n2)n1 | n | n | n | 79 | n | n
CCCCCC(=O)Nc1cccc(C2=NOC3(C2)C[C@@H](C(N)=O)N(C(=O)c2ccc(Cl)cc2)C3)c1 (some centres not stated) | x | x | x | x | x | n
N#Cc1c(-c2cccnc2)cc(-c2ccccc2)nc1N | x | x | x | x | x | n
CN(C)CCOC(=O)C12CC3CC(C1)CC(C(=O)OCCN(C)C)(C3)C2 | x | x | x | x | x | n
O=C(CCc1ccccc1)NCC(=O)N/N=C/c1ccc(O)cc1O | x | x | x | x | x | n
CC/C(=N/Nc1cccc(C)c1)c1cnnc(SC)n1 | n | n | n | n | n | n
O=C1OCC(CO)(CO)N=C1NNc1cc(Cl)ccc1Cl | n | n | n | 97 | n | n
CCN(CC)S(=O)(=O)c1ccc(Nc2nc3ccccc3n3nnnc23)cc1 | n | n | n | 67 | n | n
COc1ccc(C)cc1NC(=O)c1ccccc1NS(=O)(=O)c1ccc(Cl)s1 | n | n | n | n | n | n
COc1ccc2c(c1)C(C)=CC(C)(C)N2S(=O)(=O)c1ccc(Br)cc1 | n | n | n | 94.8 | n | n
CC1CN(c2ccc(C(F)(F)F)cc2[N+](=O)[O-])CCN1S(C)(=O)=O (configuration not stated) | n | n | n | 77 | n | n
CCc1c(C)c2nncn2[nH]c1=O | n | n | n | n | n | n
COc1cccc(NC(=S)NCCC(c2ccccc2)c2ccccc2)c1 | n | n | n | 100 | n | n
CCN(CC)CCNC(=O)Cn1nc(Cc2cccnc2)c2ccccc2c1=O | n | n | n | n | n | n
Cc1ccc2[nH]c3c(=O)n(CCN4CCNCC4)cnc3c2c1 | n | n | n | n | n | n
C/C=C/c1ccc(OCCOc2ccc(C=O)cc2)c(OC)c1 | n | n | n | 81.7 | n | n
COc1cc(C(=O)OC(C)C(=O)Nc2ccc3c(c2)OCO3)ccc1OCc1c(C)noc1C (configuration not stated) | n | n | n | n | n | n
Cc1ccc(-c2nnc(Nc3ccccc3)o2)cc1 | n | n | n | n | n | n

Source: PubChem
